Test results: ChEMBL document CHEMBL4706606, “Re-evaluating pretomanid analogues for Chagas disease: Hit-to-lead studies reveal both in vitro and in vivo trypanocidal efficacy” (Eur J Med Chem, 2020)
Converted amounts (≈) assume the structure as drawn.

Key:
[1] = Cytotoxicity against rat 3T3 cells assessed as reduction in cell viability incubated for 72 hrs by alamar blue assay; format: ADME, cell-based; details: NIH3T3, 72 h
Trypanosoma cruzi [2] = test: Antitrypanosomal activity against Trypanosoma cruzi Tulahuen strain C2C4 amastigotes infected in […] cells assessed as reduction in parasite growth incubated for 48 hrs by chlorophenol red-fl-D-galactopyranoside based colorimetric analysis; format: functional, organism-based; details: for IC50: Tulahuen strain C2C4, NIH3T3, 48 h; for IC90: Tulahuen strain C2C4, NIH3T3, time 48 hrs
[3] = Inhibition of Trypanosoma cruzi Tulahuen C4 strain CYP51 expressed in Escherichia coli by fluorescence based assay
Trypanosoma cruzi [4] = test: Antitrypanosomal activity against Trypanosoma cruzi Tulahuen strain C2C4 amastigotes infected in rat L6 cells assessed as inhibition of parasite growth incubated for 96 hrs by chlorophenol red-fl-D-galactopyranoside based colorimetric analysis; format: functional, organism-based; details: for IC50: Tulahuen strain C2C4, L6, 96 h; for IC90: Tulahuen strain C2C4, L6, time 96 hrs
In short: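 Tulahuen strain TcVI T. cruzi expressing β-galactosidase, grown in L6 rat skeletal myoblast host cells. IC50/IC90 growth inhibition. Each value is the mean of ≥2 independent determinations using fresh sample stock.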

L6 = test: Cytotoxicity against rat L6 cells assessed as reduction in cell viability incubated for 72 hrs by alamar blue assay; format: ADME, cell-based; details: L6, 72 h
Trypanosoma cruzi [5] = test: Antitrypanosomal activity against Trypanosoma cruzi Tulahuen strain C2C4 amastigotes infected in […] cells assessed as reduction in parasite growth incubated for 48 hrs by chlorophenol red-fl-D-galactopyranoside based colorimetric analysis relative to control; format: functional
[6] = Kinetic solubility of compound in water sonicated for 15 mins by HPLC analysis
[7] = Metabolic stability in human liver microsomes assessed as parent compound remaining incubated for 1 hr; format: ADME, Microsome; details: read-out: Stabilty
In short: (§1)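 Pooled human or CD-1 mouse liver microsomes at 0.4 mg/mL microsomal protein. Percent parent remaining after 1 h incubation.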

[8] = Selectivity index, ratio of IC50 for cytotoxicity against rat 3T3 cells to IC50 for antitrypanosomal activity against Trypanosoma cruzi Tulahuen strain C2C4 amastigotes infected in rat 3T3 cells; details: 3T3 cells
[9] = Metabolic stability in CD-1 mouse liver microsomes assessed as parent compound remaining incubated for 1 hr; format: ADME, Microsome; in short: as §1
[10] = Selectivity index, ratio of IC50 for cytotoxicity against rat L6 cells to IC50 for antitrypanosomal activity against Trypanosoma cruzi Tulahuen strain C2C4 amastigotes infected in rat L6 cells
Trypanosoma cruzi [11] = test: Antitrypanosomal activity against Trypanosoma cruzi amastigotes assessed as inhibition of parasite growth at 10 ug/ml relative to control
[12] = Half life in human liver microsomes incubated for 60 mins

| Structure (SMILES) | IC50 [1] | IC50 (Trypanosoma cruzi [2]) | IC90 (Trypanosoma cruzi [2]) | IC50 [3] | IC50 (Trypanosoma cruzi [4]) | IC90 (Trypanosoma cruzi [4]) | IC50 (L6) | %max (Trypanosoma cruzi [5]) | solubility kinetic at 0.25 h [6] | remaining at 1 h [7] | selectivity ratio [8] | remaining at 1 h [9] | selectivity ratio [10] | inhibition at 10 µg/mL (Trypanosoma cruzi [11]) | half-life at 1 h [12] |
| --- | --- | --- | --- | --- | --- | --- | --- | --- | --- | --- | --- | --- | --- | --- | --- |
| O=[N+]([O-])c1cn2c(n1)OC[C@H](OCc1ccc(-c3ccc(OC(F)(F)F)cc3)cn1)C2 | > 73000 nM | 390 nM | 2600 nM | > 10000 nM | 49 nM | 310 nM | 51000 nM | 80% | – | – | – | – | – | – | – |
| CC1(COc2ccc(OC(F)(F)F)c(Cl)c2)CCn2cc([N+](=O)[O-])nc2O1 (stereo not given) | – | – | – | – | 310 nM | 6500 nM | 53000 nM | – | 0.5 µg/mL (≈ 1.23 µM) | – | – | – | – | – | – |
| CC1(COc2ccc(OC(F)(F)F)cc2)CCn2nc([N+](=O)[O-])nc2O1 (stereo not given) | > 37000 nM | 220 nM | 850 nM | > 10000 nM | – | – | – | 96% | 9.5 µg/mL (≈ 25.4 µM) | 91% | > 168 | 92% | – | – | – |
| O=[N+]([O-])c1cn2c(n1)OC(COc1ccc(-c3ccc(F)cc3)nc1)CC2 (racemic) | – | – | – | – | 170 nM | 560 nM | – | – | – | – | – | – | – | – | – |
| O=[N+]([O-])c1cn2c(n1)OC(COc1cnc(-c3ccc(OC(F)(F)F)cc3)nc1)CC2 (stereo not given) | – | – | – | – | 330 nM | 960 nM | 70000 nM | – | – | – | – | – | 212 | – | – |
| O=[N+]([O-])c1cn2c(n1)OC(COc1ccc(-c3ccc(OC(F)(F)F)cc3)nn1)CC2 (stereo not given) | – | – | – | – | 380 nM | 960 nM | 42000 nM | – | – | – | – | – | 111 | – | – |
| CC1(COc2ccc(OC(F)(F)F)cc2)Cn2nc([N+](=O)[O-])nc2O1 (stereo not given) | > 73000 nM | 720 nM | 2100 nM | > 10000 nM | – | – | – | 96% | – | – | > 101 | – | – | – | – |
| O=[N+]([O-])c1cn2c(n1)SCC(OCc1ccc(OCc3ccccc3)cc1)C2 (stereo not given) | – | – | – | – | 900 nM | – | – | – | – | – | – | – | – | – | – |
| O=[N+]([O-])c1cn2c(n1)OC[C@H](OCc1ccc(-c3ccc(OC(F)(F)F)cc3Cl)cc1)C2 | > 37000 nM | 570 nM | 1000 nM | > 10000 nM | 240 nM | 1100 nM | 25000 nM | 99% | < 0.1 µg/mL | 85% | > 65 | 76% | 104 | – | – |
| CC1(COc2ccc(OC(F)(F)F)cc2)Cn2cc([N+](=O)[O-])nc2O1 (racemic) | > 73000 nM | 950 nM | 2300 nM | > 10000 nM | – | – | – | 68% | – | – | – | – | – | – | – |
| CC1(COc2ccc(OC(F)(F)F)cc2)CCn2cc([N+](=O)[O-])nc2S1 (stereo not given) | – | – | – | – | 1100 nM | 2600 nM | > 100000 nM | – | – | – | – | – | > 91 | – | – |
| CC1(COc2ccc(OC(F)(F)F)cc2)CCn2cc([N+](=O)[O-])nc2[S+]1[O-] (stereo not given) | – | – | – | – | 1600 nM | 3700 nM | 73000 nM | – | – | – | – | – | 46 | – | – |
| CC1(COc2ccc(OC(F)(F)F)cc2)Cn2ccnc2O1 (stereo not given) | > 73000 nM | 4700 nM | 10000 nM | 160 nM | – | – | – | 80% | – | – | > 16 | – | – | – | – |
| CC1(COc2ccc(OC(F)(F)F)cc2Cl)CCn2cc([N+](=O)[O-])nc2O1 (stereo not given) | – | – | – | – | 460 nM | 1300 nM | > 100000 nM | – | 0.61 µg/mL (≈ 1.5 µM) | – | – | – | – | – | – |
| O=[N+]([O-])c1cn2c(n1)OC[C@H](OCC#Cc1ccc(OC(F)(F)F)cc1)C2 | > 37000 nM | 190 nM | 440 nM | > 10000 nM | – | – | – | 99% | – | – | > 195 | – | – | – | – |
| O=[N+]([O-])c1cn2c(n1)OC(COc1ccc(-c3ccc(F)nc3)cc1)CC2 (stereo not given) | > 37000 nM | 74 nM | 330 nM | > 10000 nM | 18 nM | 44 nM | > 100000 nM | 98% | – | – | > 500 | – | > 5560 | – | – |
| CC1(COc2ccc(OC(F)(F)F)c(F)c2)CCn2cc([N+](=O)[O-])nc2O1 (stereo not given) | – | – | – | – | 560 nM | 1900 nM | 68000 nM | – | 0.95 µg/mL (≈ 2.43 µM) | – | – | – | – | – | – |
| O=[N+]([O-])c1cn2c(n1)OC(COc1ccc(-c3ccc(OC(F)(F)F)cc3)cn1)CC2 (stereo not given) | – | – | – | – | 40 nM | 180 nM | > 100000 nM | – | – | – | – | – | > 2500 | – | – |
| O=[N+]([O-])c1cn2c(n1)S(=O)(=O)CC(OCc1ccc(COc3ccccc3)cc1)C2 (stereo not given) | – | – | – | – | 280 nM | 440 nM | > 100000 nM | – | 0.13 µg/mL (≈ 0.303 µM) | – | – | – | > 357 | 95% | 1.72 h |
